Like-named read-outs stand apart in the source and are kept apart here.
Tests used:
[1] = system: T. brucei brucei trypomastigotes wild type strain; settings: read-out: IC50 T. brucei brucei trypomastigotes wild type strain; cited from earlier work
[2] = cited from earlier work
[3] = system: T. brucei brucei trypomastigotes NTR over-expressing strain; settings: wild type IC50 / NTR over-expressing IC50; cited from earlier work
[4] = system: L. infantum axenic amastigotes; settings: read-out: IC50 L. infantum axenic amastigotes; cited from earlier work
HepG2 cell line = settings: read-out: CC50 HepG2; cited from earlier work
[5] = system: T. brucei brucei trypomastigotes; settings: cited from earlier work
[6] = Cytotoxic evaluation on HepG2 cell line; type: cell-based; settings: human, HepG2 cells (hepatocarcinoma cell line)
In short: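 HepG2 cells were seeded at 1 × 10^5 cells/mL in Alpha MEM with 10% FBS, 2 mM L-glutamine and antibiotics, and pre-incubated for 24 h at 37°C, 5% CO2. Compounds were added at various concentrations for 72 h, and wells were checked for precipitate. MTT (0.5 mg/mL) was added for 2 h, formazan was dissolved in DMSO, and A570 was read. Doxorubicin was the positive control. CC50 came from non-linear regression, mean of three independent experiments.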

[7] = system: T. brucei brucei trypomastigotes; experiment: Antitrypanosomal activity on T. brucei brucei trypomastigotes; type: cell-based, Trypanosoma brucei brucei; settings: for Antitrypanosomal selectivity Index: CC50 HepG2 / IC50 T. brucei brucei; for times more potent than the meta-substituted analogue: T. brucei brucei IC50, para versus meta (15 vs 16, 21 vs 22)
[8] = system: L. infantum axenic amastigotes; experiment: Antileishmanial activity on L. infantum axenic amastigotes; type: cell-based; settings: Leishmania infantum, 48 h, read-out: IC50 L. infantum axenic amastigotes
In short: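 They were moved to RPMI at pH 5.4 for 24 h at 24°C, then 24 h at 37°C, to give axenic amastigotes. Compounds in DMSO (final <0.5% v/v) were tested in duplicate for 48 h at 37°C. Read-out was Steady Glow luminescence. IC50 came from non-linear regression, mean of three independent experiments.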

[9] = Cyclic voltammetry, reduction potentials; type: physicochemical; settings: DMSO/TBAPF6, SCE/GC, 1 electron reversible reduction, V versus NHE
[10] = Chemical stability of the product; type: physicochemical; settings: in words; cyclises to 25 on recrystallisation from acetonitrile
[11] = Aqueous solubility as observed in the biological assays; type: physicochemical; settings: in words
[12] = system: T. brucei brucei trypomastigotes NTR over-expressing strain; experiment: Bioactivation study, strain overexpressing the nitroreductase; type: cell-based, Trypanosoma brucei; settings: for IC50: Trypanosoma brucei, 72 h, read-out: IC50 T. brucei brucei trypomastigotes NTR over-expressing strain; for Fold change: wild type IC50 / NTR over-expressing IC50
In short: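 Bloodstream T. brucei S427 'single marker' was grown at 37°C in HMI9-T with 2.5 µg/mL G418. The NTR1-overexpressing line also received 2.5 µg/mL phleomycin, with NTR induced by 1 µg/mL tetracycline 48 h before assay. Triplicate cultures were seeded at 1 × 10^5 cells/mL with inhibitor and counted after 72 h. EC50 came from a two-parameter fit (slope factor m) to background-corrected density as % of uninhibited control. Fold change is wild-type IC50 / overexpressor IC50.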

[13] = system: T. brucei brucei trypomastigotes wild type strain; experiment: Bioactivation study, wild type strain; type: cell-based; settings: Trypanosoma brucei, 72 h, read-out: IC50 T. brucei brucei trypomastigotes wild type strain

Q: Which IC50 [1] does the source give for `O=c1[nH]c2c([N+](=O)[O-])cccc2cc1Br` [Initial Hit, 3-bromo-8-nitroquinolin-2(1H)-one] here?
A: 17.7 ± 1 µM

Q: And the “genotoxicity in the comet assay” value [2]?
A: not genotoxic

Q: What about the Fold change [3] of the same compound?
A: 4.5

Q: And the IC50 [4]?
A: 7.1 ± 1.5 µM

Q: And the CC50 (HepG2 cell line)?
A: 92 ± 13 µM

Q: And the “Antitrypanosomal selectivity Index” value ([5]; CC50 HepG2 / IC50 T. brucei brucei)?
A: 48

Q: And the IC50 ([5]; read-out: IC50 T. brucei brucei trypomastigotes)?
A: 1.9 ± 0.44 µM

Q: What does the source list for `Cc1ccc(C(=O)Nc2ccc(S(=O)(=O)O)c3cc(S(=O)(=O)O)cc(S(=O)(=O)O)c23)cc1NC(=O)c1cccc(NC(=O)Nc2cccc(C(=O)Nc3cc(C(=O)Nc4ccc(S(=O)(=O)O)c5cc(S(=O)(=O)O)cc(S(=O)(=O)O)c45)ccc3C)c2)c1` [Suramin, reference compound]?
A: CC50 at 72 h [6]: > 100 µM; Antitrypanosomal selectivity Index [7]: >3333

Q: With `O=c1[nH]c2c([N+](=O)[O-])cccc2cc1-c1ccsc1` [Compound 8, 8-nitro-3-(thiophen-3-yl)quinolin-2(1H)-one] as the compound, how does the CC50 at 72 h [6] read?
A: > 6 µM

Q: What about the IC50 [8] of the same compound?
A: > 6 µM

Q: Which results are given for `O=c1[nH]c2c([N+](=O)[O-])cccc2cc1-c1ccc(F)cc1` [Compound 6, 3-(4-fluorophenyl)-8-nitroquinolin-2(1H)-one]?
A: CC50 at 72 h [6]: > 6 µM; IC50 [8]: > 6 µM

Q: With `O=c1[nH]c2c([N+](=O)[O-])cccc2cc1-c1cccnc1` [Compound 10, 8-nitro-3-(pyridine-3-yl)quinolin-2(1H)-one] as the compound, how does the CC50 at 72 h [6] read?
A: > 25 µM

Q: What about the “Antitrypanosomal selectivity Index” value [7] of the same compound?
A: >9

Q: What about the IC50 [8] of the same compound?
A: > 50 µM

Q: What does the source list for `O=c1[nH]c2c([N+](=O)[O-])cccc2cc1-c1ccccc1` [Compound 1, 8-nitro-3-phenylquinolin-2(1H)-one]?
A: CC50 at 72 h [6]: > 12 µM; E° (reduction potential) [9]: -0.59 V; Antitrypanosomal selectivity Index [7]: >2; IC50 [8]: > 12 µM

Q: With `O=c1[nH]c2c([N+](=O)[O-])cccc2cc1-c1ccc(O)cc1` [Compound 3, 3-(4-hydroxyphenyl)-8-nitroquinolin-2(1H)-one] as the compound, how does the CC50 at 72 h [6] read?
A: > 3 µM

Q: And the IC50 [8]?
A: > 3 µM

Q: For `Nc1ccc(-c2cc3cccc([N+](=O)[O-])c3[nH]c2=O)cc1` [Compound 4, 3-(4-aminophenyl)-8-nitroquinolin-2(1H)-one], which CC50 at 72 h [6] is on record?
A: > 3 µM

Q: And the IC50 [8]?
A: > 3 µM

Q: Which CC50 at 72 h [6] does the source give for `O=Cc1cccc(-c2cc3cccc([N+](=O)[O-])c3[nH]c2=O)c1` [Compound 16, 3-(3-formylphenyl)-8-nitroquinolin-2(1H)-one] here?
A: > 100 µM

Q: And the “Antitrypanosomal selectivity Index” value [7]?
A: >18

Q: What about the IC50 [8] of the same compound?
A: 10.2 ± 0.6 µM

Q: What does the source list for `COC(=O)c1ccc(-c2cc3cccc([N+](=O)[O-])c3[nH]c2=O)cc1` [Compound 18, 3-(4-methoxycarbonylphenyl)-8-nitroquinolin-2(1H)-one]?
A: CC50 at 72 h [6]: > 12.5 µM; IC50 [8]: > 12.5 µM

Q: With `O=c1[nH]c2c([N+](=O)[O-])cccc2cc1-c1ccc(CO)cc1` [Compound 12, 3-(4-hydroxymethylphenyl)-8-nitroquinolin-2(1H)-one] as the compound, how does the CC50 at 72 h [6] read?
A: > 25 µM

Q: What about the “Antitrypanosomal selectivity Index” value [7] of the same compound?
A: >13

Q: And the IC50 [8]?
A: > 25 µM

Q: With `C[C@@H]1[C@H](O)[C@@H](C)/C=C/C=C/C=C/C=C/C=C/C=C/C=C/[C@H](O[C@@H]2O[C@H](C)[C@@H](O)[C@H](N)[C@@H]2O)C[C@@H]2O[C@](O)(C[C@@H](O)C[C@@H](O)[C@H](O)CC[C@@H](O)C[C@@H](O)CC(=O)O[C@H]1C)C[C@H](O)[C@H]2C(=O)O` [Amphotericin B, reference compound] as the compound, how does the CC50 at 72 h [6] read?
A: 7 ± 0.25 µM

Q: What about the IC50 [8] of the same compound?
A: 0.06 ± 0.001 µM

Q: For `O=c1[nH]c2c([N+](=O)[O-])cccc2cc1C#Cc1ccccc1` [Compound 24, 8-nitro-3-phenylethynylquinolin-2(1H)-one], which stability [10] is on record?
A: too unstable

Q: With `CCCCCCCCCCCCCCCCOP(=O)([O-])OCC[N+](C)(C)C` [Miltefosine, reference compound] as the compound, how does the CC50 at 72 h [6] read?
A: 84.5 ± 8.8 µM

Q: What about the IC50 [8] of the same compound?
A: 0.8 ± 0.2 µM

Q: For `COc1nc2c([N+](=O)[O-])cccc2cc1-c1ccc(C(=O)O)cc1` [Compound 26, 3-(4-carboxyphenyl)-2-methoxy-8-nitroquinoline], which IC50 [8] is on record?
A: 12.8 µM

Q: For `NCCCC(N)(C(=O)O)C(F)F` (centres unmarked) [Eflornithine, reference compound], which CC50 at 72 h [6] is on record?
A: > 100 µM

Q: And the “Antitrypanosomal selectivity Index” value [7]?
A: >6

Q: With `O=[N+]([O-])c1cccc2cc3cc(-c4ccccc4)oc3nc12` [Compound 25, 8-nitro-2-phenyl-furo[2,3-b]quinoline] as the compound, how does the aqueous solubility [11] read?
A: very poor aqueous solubility

Q: For `O=c1[nH]c2c([N+](=O)[O-])cccc2cc1-c1ccccc1CO` [Compound 14, 3-(2-hydroxymethylphenyl)-8-nitroquinolin-2(1H)-one], which CC50 at 72 h [6] is on record?
A: > 100 µM

Q: And the “Antitrypanosomal selectivity Index” value [7]?
A: >14

Q: And the IC50 [8]?
A: 22 ± 2 µM

Q: With `CSc1ccc(OCc2ncc([N+](=O)[O-])n2C)cc1` [Fexinidazole, reference compound] as the compound, how does the CC50 at 72 h [6] read?
A: > 100 µM

Q: What about the “Antitrypanosomal selectivity Index” value [7] of the same compound?
A: >250

Q: And the IC50 [8]?
A: 3.3 ± 0.7 µM

Q: With `O=C(O)c1ccccc1-c1cc2cccc([N+](=O)[O-])c2[nH]c1=O` [Compound 23, 3-(2-carboxyphenyl)-8-nitroquinolin-2(1H)-one] as the compound, how does the CC50 at 72 h [6] read?
A: > 100 µM

Q: And the IC50 [8]?
A: > 100 µM

Q: With `COc1ccc(-c2cc3cccc([N+](=O)[O-])c3[nH]c2=O)cc1` [Compound 2, 3-(4-methoxyphenyl)-8-nitroquinolin-2(1H)-one] as the compound, how does the CC50 at 72 h [6] read?
A: > 6 µM

Q: And the IC50 [8]?
A: > 6 µM

Q: What does the source list for `O=C(O)c1ccc(-c2cc3cccc([N+](=O)[O-])c3[nH]c2=O)cc1` [Compound 21, 3-(4-carboxyphenyl)-8-nitroquinolin-2(1H)-one]?
A: CC50 at 72 h [6]: 120 ± 7 µM; E° (reduction potential) [9]: -0.56 V; IC50 [12]: 4.2 ± 0.2 µM; Fold change [12]: 1.3; IC50 [13]: 5.4 ± 0.12 µM; Antitrypanosomal selectivity Index [7]: 80; times more potent than the meta-substituted analogue [7]: 5; IC50 [8]: > 100 µM

Q: With `O=C(O)c1cccc(-c2cc3cccc([N+](=O)[O-])c3[nH]c2=O)c1` [Compound 22, 3-(3-carboxyphenyl)-8-nitroquinolin-2(1H)-one] as the compound, how does the CC50 at 72 h [6] read?
A: > 100 µM

Q: And the “Antitrypanosomal selectivity Index” value [7]?
A: >13

Q: And the IC50 [8]?
A: > 100 µM

Q: What does the source list for `O=c1[nH]c2c([N+](=O)[O-])cccc2cc1-c1ccco1` [Compound 9, 3-(2-furanyl)-8-nitroquinolin-2(1H)-one]?
A: CC50 at 72 h [6]: > 3 µM; IC50 [8]: > 3 µM

Q: Which CC50 at 72 h [6] does the source give for `COc1cccc2c1C(=O)c1c(O)c3c(c(O)c1C2=O)C[C@@](O)(C(=O)CO)C[C@@H]3O[C@H]1C[C@H](N)[C@H](O)[C@H](C)O1` [Doxorubicin, reference compound] here?
A: 0.2 ± 0.02 µM

Q: What does the source list for `O=c1[nH]c2c([N+](=O)[O-])cccc2cc1-c1ccc(C(F)(F)F)cc1` [Compound 7, 8-nitro-3-(4-trifluoromethylphenyl)quinolin-2(1H)-one]?
A: CC50 at 72 h [6]: > 6 µM; E° (reduction potential) [9]: -0.53 V; IC50 [8]: > 6 µM

Q: For `O=c1[nH]c2c([N+](=O)[O-])cccc2cc1-c1cccc(CO)c1` [Compound 13, 3-(3-hydroxymethylphenyl)-8-nitroquinolin-2(1H)-one], which CC50 at 72 h [6] is on record?
A: > 25 µM

Q: What about the “Antitrypanosomal selectivity Index” value [7] of the same compound?
A: >17

Q: What about the IC50 [8] of the same compound?
A: 29.3 ± 4.2 µM

Q: What does the source list for `O=c1[nH]c2c([N+](=O)[O-])cccc2cc1-c1ccc(Cl)cc1` [Compound 5, 3-(4-chlorophenyl)-8-nitroquinolin-2(1H)-one]?
A: CC50 at 72 h [6]: > 3 µM; IC50 [8]: > 3 µM

Q: With `O=Cc1ccc(-c2cc3cccc([N+](=O)[O-])c3[nH]c2=O)cc1` [Compound 15, 3-(4-formylphenyl)-8-nitroquinolin-2(1H)-one] as the compound, how does the CC50 at 72 h [6] read?
A: 30 ± 3.7 µM

Q: What about the “Antitrypanosomal selectivity Index” value [7] of the same compound?
A: 60

Q: And the “times more potent than the meta-substituted analogue” value [7]?
A: 11

Q: And the IC50 [8]?
A: 35 ± 1.7 µM

Q: What does the source list for `CC1CS(=O)(=O)CCN1/N=C/c1ccc([N+](=O)[O-])o1` (centres unmarked) [Nifurtimox, reference compound]?
A: IC50 [12]: 0.6 ± 0.05 µM; Fold change [12]: 3.1; IC50 [13]: 1.9 ± 0.05 µM

Q: Which CC50 at 72 h [6] does the source give for `O=Cc1ccccc1-c1cc2cccc([N+](=O)[O-])c2[nH]c1=O` [Compound 17, 3-(2-formylphenyl)-8-nitroquinolin-2(1H)-one] here?
A: > 50 µM

Q: What about the “Antitrypanosomal selectivity Index” value [7] of the same compound?
A: >7

Q: And the IC50 [8]?
A: 9.8 ± 1.2 µM

From publication PMC7089779 (ChemMedChem, 2018)
